Experimental findings from the array DNA melting data of Ke et al. (doi:10.1101/2024.01.08.574731) are described below.

Series [1] in a line: folding enthalpy; higher = less favourable; fluorescence melt of hairpins on a sequencing array, two-state fit. The note with it: sodium 0.088 M. The gist of the method: (§1)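 Bootstrapped two-state fits yielded melting temperature and folding enthalpy for library hairpins. Cy3 fluorescence, with annealed Cy3 and quencher oligos, was imaged on a sequenced MiSeq flow cell in 50 mM Na-HEPES pH 8.0, 25 mM NaCl in 2.5 °C steps up to 60 °C, and normalised to pre-quench Cy3 and to control constructs. Four replicates were combined by inverse variance, and fitted temperatures were raised by 9.35 °C to match UV melts.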

A short description of series [2]: melting temperature; fluorescence melt of hairpins on a sequencing array, two-state fit, raised by 9.35 °C to match UV melts. The note with it: sodium 0.088 M. The gist of the method: as §1

Take GATCGTCCGTACGATC ((((((....)))))): in series [1], the folding enthalpy was -47.3 kcal/mol. Besides, in series [2], the Tm came out at 54.9 °C.

Take GATCGTCGATACGATC ((((((....)))))): in series [1], the folding enthalpy was -38.5 kcal/mol. Besides, in series [2], the Tm came out at 54.7 °C.

On to GATCGTCGGAACGATC ((((((....)))))), for which the folding enthalpy in series [1] was -27.3 kcal/mol. Moreover, the Tm in series [2] was found to be 52.7 °C.

With GATCGTCGGGACGATC ((((((....)))))), in series [1], the folding enthalpy is -41.3 kcal/mol. In series [2], the Tm amounted to 61.7 °C.

Take GATCGTCTAACGATC ((((((...)))))): in series [1], the folding enthalpy is -38.7 kcal/mol. Moreover, the Tm in series [2] was determined as 55.6 °C.

Take GATCGTCTGTACGATC ((((((....)))))): in series [1], the folding enthalpy was -38.3 kcal/mol. Also, the Tm in series [2] is 55.7 °C.

Take GATCGTCTTTACGATC ((((((....)))))): in series [1], the folding enthalpy was -34.3 kcal/mol. For the same sequence, the Tm in series [2] came to 55.2 °C.

On to GATCGTGAATACGATC ((((((....)))))), for which, in series [1], the folding enthalpy was -35 kcal/mol. In addition, the Tm in series [2] was determined as 61.7 °C.

Consider GATCGTGATACGATC ((((((...)))))), for which the folding enthalpy in series [1] was -35.9 kcal/mol. Also, in series [2], the Tm was 57.2 °C.

Turning to GATCGTGCATACGATC ((((((....)))))), the folding enthalpy in series [1] is -37.7 kcal/mol. Further, the Tm in series [2] worked out at 60.5 °C.

Turning to GATCGTGCCACGATC ((((((...)))))), in series [1], the folding enthalpy is -35.8 kcal/mol. The Tm in series [2] is 57.8 °C.

Take GATCGTGCCTACGATC ((((((....)))))): in series [1], the folding enthalpy is -34.3 kcal/mol. In addition, the Tm in series [2] was 57.4 °C.

For GATCGTGCGGACGATC ((((((....)))))), the folding enthalpy in series [1] is -38.6 kcal/mol. In addition, in series [2], the Tm was 54.4 °C.

For GATCGTGGAAACACAATC (((.(((....))).))), in series [1], the folding enthalpy was -17.6 kcal/mol. In series [2], the Tm was 34.3 °C.

As to GATCGTGGAAACACGACC (.(((((....))))).), in series [1], the folding enthalpy was -13.3 kcal/mol. Moreover, the Tm in series [2] worked out at 41.7 °C.

GATCGTGGAAACACGGTC ((.((((....)))).)): in series [1], the folding enthalpy is -29.1 kcal/mol. Moreover, the Tm in series [2] stood at 52.7 °C.

As to GATCGTGGAAACGCGATC (((((.(....).))))), in series [1], the folding enthalpy is -39.9 kcal/mol. Further, the Tm in series [2] was determined as 55.6 °C.

Regarding GATCGTGGCAACGATC ((((((....)))))), the folding enthalpy in series [1] was -32.8 kcal/mol. Further, in series [2], the Tm is 67.6 °C.

In the case of GATCGTGGGACGATC ((((((...)))))), the folding enthalpy in series [1] was -30 kcal/mol. The Tm in series [2] came to 53.8 °C.

With GATCGTGGTAACGATC ((((((....)))))), the folding enthalpy in series [1] was -39.2 kcal/mol. The Tm in series [2] was 66.1 °C.

In the case of GATCGTGGTGACGATC ((((((....)))))), the folding enthalpy in series [1] was -39.1 kcal/mol. Further, the Tm in series [2] was 57.6 °C.

GATCGTGTAAACGATC ((((((....)))))): in series [1], the folding enthalpy was -42.2 kcal/mol. In addition, the Tm in series [2] turned out to be 66.5 °C.

Take GATCGTGTACACGATC ((((((....)))))): in series [1], the folding enthalpy is -51.3 kcal/mol. In addition, the Tm in series [2] was determined as 63.6 °C.

Turning to GATCGTGTCAACGATC ((((((....)))))), the folding enthalpy in series [1] is -39 kcal/mol. Moreover, the Tm in series [2] turned out to be 67.6 °C.

Take GATCGTTCCAACGATC ((((((....)))))): in series [1], the folding enthalpy was -39.5 kcal/mol. Moreover, the Tm in series [2] came to 58.6 °C.

Consider GATCGTTCGCACGATC ((((((....)))))), for which, in series [1], the folding enthalpy is -38 kcal/mol. Moreover, the Tm in series [2] came out at 54.2 °C.

Consider GATCGTTGAAACGATC ((((((....)))))), for which the folding enthalpy in series [1] was -39.2 kcal/mol. The Tm in series [2] is 54.8 °C.

Take GATCGTTGACACGATC ((((((....)))))): the folding enthalpy in series [1] is -38.3 kcal/mol. Also, in series [2], the Tm worked out at 52.6 °C.

Turning to GATCGTTGGCACGATC ((((((....)))))), the folding enthalpy in series [1] is -32.1 kcal/mol. In addition, the Tm in series [2] amounted to 52.5 °C.

Turning to GATCGTTTGAACGATC ((((((....)))))), the folding enthalpy in series [1] is -29.1 kcal/mol. For the same sequence, in series [2], the Tm is 54.2 °C.

Take GATCTAAAAATAGATC ((((((....)))))): the folding enthalpy in series [1] was -10.6 kcal/mol. Also, in series [2], the Tm amounted to 28.2 °C.

On to GATCTAAACTTAGATC ((((((....)))))), for which, in series [1], the folding enthalpy is -37 kcal/mol. Further, in series [2], the Tm worked out at 42.2 °C.

For the sequence GATCTAAAGGTAGATC ((((((....)))))), in series [1], the folding enthalpy is -18.5 kcal/mol. Moreover, the Tm in series [2] is 33.9 °C.

Take GATCTAAAGTAGATC ((((((...)))))): in series [1], the folding enthalpy is -22.2 kcal/mol. Also, the Tm in series [2] is 37.1 °C.

In the case of GATCTAAATTAGATC ((((((...)))))), in series [1], the folding enthalpy was -21.3 kcal/mol. Also, in series [2], the Tm turned out to be 37.8 °C.

As for GATCTAACCGTAGATC ((((((....)))))), the folding enthalpy in series [1] was -25.1 kcal/mol. The Tm in series [2] was determined as 38 °C.

Regarding GATCTAACTCTAGATC ((((((....)))))), in series [1], the folding enthalpy was -21.1 kcal/mol. Besides, the Tm in series [2] amounted to 39.6 °C.

In the case of GATCTAACTGTAGATC ((((((....)))))), in series [1], the folding enthalpy was -24.2 kcal/mol. Further, in series [2], the Tm turned out to be 39.1 °C.
